Source: ChEMBL document CHEMBL5316316, “Designing Synthetic, Sulfated Glycosaminoglycan Mimetics That Are Orally Bioavailable and Exhibiting In Vivo Anticancer Activity” (J Med Chem, 2023)
Calls of active or inactive are those of the source. The calls are words filed in the database; no cut-off is given here.

Legend:
[1] = system: HT-29; test: Cytotoxicity against human HT-29 cells assessed as reduction in cell viability at 100 uM incubated for 60 to 72 hrs by MTT assay; type: toxicity, cell-based; conditions: ht-29, 100 µM, time 60-72 hrs
How it was run: (§1)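 HT-29 monolayer cells were seeded at about 2.5 × 10^3 per well in DMEM:F12 with 10% FBS and incubated overnight at 37 °C, 5% CO2. Compound was added for 60–72 h. MTT (5 mg/mL in PBS) was added for 2–3 h, crystals were dissolved in DMSO and absorbance read at 590 nm. Results are percent of vehicle control, at least three replicates.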

[2] = system: Plasma; test: Anticoagulant activity in pooled human plasma assessed as prolongation of activated partial thromboplastin time incubated for 4 mins by coagulometer analysis; type: functional, cell-free
How it was run: (§2)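 Pooled normal citrated human plasma (90 μL) mixed with 10 μL compound and 100 μL prewarmed ellagic acid APTT reagent, incubated 4 min at 37 °C, then recalcified with 100 μL prewarmed 25 mM CaCl2. Clot time read on a fibrometer (one-stage recalcification). Water blank gave the baseline. Concentration doubling APTT came from a quadratic trend-line fit.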

[3] = system: Plasma; test: Anticoagulant activity in human plasma assessed as prolongation of activated partial thromboplastin time by measuring concentration required to double APTT incubated for 4 mins by coagulometer analysis; type: functional, cell-free; how it was run: as §2
[4] = Cytotoxicity against human HT-29 cells assessed as inhibition of spheroid growth; conditions: HT-29 cell spheroids
[5] = system: Mus musculus; test: Antithrombotic activity in ICR mouse model of tail-bleeding assessed as increase in blood loss at 100 mg/kg, iv
[6] = system: HT-29; test: Antitumor activity against human HT-29 cells xenografted in NCR nude mouse assessed as spheroid formation at 50 mg/kg, ip; type: functional, organism-based
How it was run: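 Bulk HT-29 xenografts in NCr nude mice were FUOX-pretreated, then given 50 mg/kg IP three times/week (8 doses), alone or with FUOX. Collagenase-digested tumor cells were serially cultured as 1°–4° spheroids in stem cell medium with EGF/FGF. Spheroids of 50–150 μm were counted by phase contrast, in at least three replicates.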

[7] = system: HT-29; test: Antitumor activity against human HT-29 cells xenografted in NCR nude mouse assessed as reduction in DCAMKL1 expression level at 50 mg/kg, ip in presence of 5-fluorouracil and oxaliplatin of by Western blot analysis; type: functional, organism-based
How it was run: (§3)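 Bulk HT-29 cells (1 × 10^6) were grown as subcutaneous xenografts in NCr nude mice and given FUOX (25 mg/kg FU + 2 mg/kg OX IP weekly for 3 weeks). Mice were then randomized (n = 4/arm) to 50 mg/kg IP three times/week (8 doses), alone or with FUOX. Tumor lysates (n = 2/group) were Western blotted for DCAMLK1 and BMI-1.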

[8] = system: HT-29; test: Antitumor activity against human HT-29 cells xenografted in NCR nude mouse assessed as reduction in BMI-1 expression level at 50 mg/kg, ip in presence of 5-fluorouracil and oxaliplatin of by Western blot analysis; type: functional, organism-based; how it was run: as §3
[9] = Toxicity in NCR nude mouse xenografted with human HT-29 cells assessed as change in body weight at 50 mg/kg, ip in presence 5-fluorouracil and oxaliplatin; type: organism-based; conditions: in vivo
[10] = Ex-vivo growth inhibition of mouse intestinal organoids measured for 5 to 7 days by phase contrast microscopic analysis; type: toxicity, Intestine; conditions: time 5-7 day
How it was run: (§4)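 Intestinal pieces (2–4 cm) were taken from treated xenograft mice and chelated and dissociated into crypts. About 200–500 crypts were embedded in Matrigel under mouse IntestiCult medium at 37 °C, 5% CO2. Organoids were counted by phase contrast after 5–7 days.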

[11] = Ex-vivo growth inhibition of mouse intestinal organoids measured for 5 to 7 days in presence of 5-fluorouracil and oxaliplatin by phase contrast microscopic analysis; type: toxicity, Intestine; conditions: time 5-7 day; how it was run: as §4
[12] = system: HT-29; test: Antitumor activity against CD133/CXCR4-induced human HT-29 cells xenografted in NCR nude mouse assessed as reduction in tumor growth at 100 mg/kg, po administered 5 times a week for 3 weeks; type: functional, organism-based
How it was run: (§5)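 Dual Hi (CD133+/CXCR4+) HT-29 cells, FACS-sorted, injected subcutaneously at 1 × 10^5 into NCr nude mice. Mice were then randomized to vehicle or 100 mg/kg oral gavage 5 times/week for 3 weeks. Tumor volume was measured by caliper three times weekly.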

[13] = system: HT-29; test: Antitumor activity against human CD133/CXCR4-induced HT-29 cells xenografted in NCR nude mouse assessed as spheroid formation at 100 mg/kg, po administered 5 times a week for 3 weeks by phase contrast microscopic analysis; type: functional, organism-based
How it was run: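 Xenografts (Dual Hi HT-29, FUOX-pretreated, 100 mg/kg oral 5×/week for 3 weeks) were digested with collagenase IV and filtered at 70 μm. Cells were plated serially as 1°–3° spheroids on low-adhesion plates in stem cell medium with EGF and FGF. Spheroids of 50–150 μm were counted by phase contrast. At least three replicates.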

[14] = Toxicity in NCR nude mouse xenografted with human HT-29 cells assessed as change in body weight at 100 mg/kg, po; type: organism-based; conditions: in vivo
[15] = Toxicity in NCR nude mouse xenografted with human HT-29 cells assessed as bleeding at 100 mg/kg, po; type: organism-based; conditions: in vivo
[16] = system: HT-29; test: Antitumor activity against human HT-29 cells xenografted in NCR nude mouse assessed as reduction in tumor growth at 100 mg/kg, po administered 5 times a week for 3 weeks relative to control; type: functional; parameters: scale not given: the % may be the effect or the level left; how it was run: as §5
[17] = Ex-vivo growth inhibition of mouse intestinal organoids at 100 mg/kg, po measured for 5 to 7 days by phase contrast microscopic analysis; conditions: in vivo
[18] = system: HT-29; test: Antitumor activity against human HT-29 cells xenografted in NCR nude mouse assessed as decrease in proportion of CSC at 100 mg/kg, po administered 5 times a week for 3 weeks by flow cytometry analysis
[19] = system: HT-29; test: Cytotoxicity against human HT-29 cells assessed as reduction in cell viability at 400 uM incubated for 60 to 72 hrs by MTT assay; type: toxicity, cell-based; conditions: ht-29, 400 µM, time 60-72 hrs; how it was run: as §1
[20] = system: HT-29; test: Antitumor activity against human HT-29 cells xenografted in NCR nude mouse assessed as decrease in LGR5 expression at 100 mg/kg, ip administered 3 times a week for 4.6 weeks by Western blot analysis; type: functional, organism-based
How it was run: (§6)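 Mice were randomized to 100 mg/kg IP three times/week for 4.6 weeks (14 doses). Tumors (n = 2/group) were dissociated and analysed by Western blot for LGR5, DCAMLK1 and BMI-1, and by flow cytometry for CD133+/CXCR4+ cells.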

[21] = system: HT-29; test: Antitumor activity against human HT-29 cells xenografted in NCR nude mouse assessed as decrease in DCAMKL1 expression at 100 mg/kg, ip administered 3 times a week for 4.6 weeks by Western blot analysis; type: functional, organism-based; how it was run: as §6
[22] = system: HT-29; test: Antitumor activity against human HT-29 cells xenografted in NCR nude mouse assessed as decrease in BMI-1 expression at 100 mg/kg, ip administered 3 times a week for 4.6 weeks by Western blot analysis; type: functional, organism-based; how it was run: as §6
[23] = system: HT-29; test: Antitumor activity against human HT-29 cells xenografted in NCR nude mouse assessed as spheroid formation at 25 mg/kg, ip administered for 3 weeks in presence of oxaliplatin; type: functional, organism-based
How it was run: (§7)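 HT-29 cells (1×10^6 bulk, or 1×10^5 FACS-sorted CD133+/CXCR4+) injected subcutaneously into NCr nude mice. Once tumors were palpable (>50 mm3), 5-fluorouracil 25 mg/kg plus oxaliplatin 2 mg/kg given IP weekly for 3 weeks, then mice randomized for further treatment. Tumor volume by Vernier caliper three times weekly. Ex vivo xenograft cells were digested with collagenase IV and assessed for 1°–4° spheroids (50–150 μm) and for Dual Hi/LGR5+ cells by flow cytometry.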

[24] = system: HT-29; test: Antitumor activity against human HT-29 cells xenografted in NCR nude mouse assessed as increase in proportion of CSC at 25 mg/kg, ip administered for 3 weeks in presence of oxaliplatin by flow cytometry analysis (reference value: 11.37 %); type: functional; how it was run: as §7
[25] = system: HT-29; test: Antitumor activity against human HT-29 cells xenografted in NCR nude mouse assessed as reduction in tumor volume at 25 mg/kg, ip administered for 3 weeks in presence of oxaliplatin by vernier caliper method; type: functional, organism-based; how it was run: as §7
[26] = system: HT-29; test: Antitumor activity against human HT-29 cells xenografted in NCR nude mouse assessed as increase in number of spheroids at 25 mg/kg, ip administered for 3 weeks in presence of oxaliplatin; type: functional, organism-based; how it was run: as §7

In the case of CC(C)CCC[C@@H](C)[C@H]1CC[C@H]2[C@@H]3CC=C4C[C@@H](OCCCCCCCCOc5cc(-c6oc7cc(OS(=O)(=O)[O-])cc(OCCCOc8cc(OS(=O)(=O)[O-])cc9oc(-c%10ccc(OS(=O)(=O)[O-])c(OS(=O)(=O)[O-])c%10)c(OS(=O)(=O)[O-])c(=O)c89)c7c(=O)c6OS(=O)(=O)[O-])ccc5OS(=O)(=O)[O-])CC[C@]4(C)[C@H]3CC[C@]12C.[Na+].[Na+].[Na+].[Na+].[Na+].[Na+].[Na+], the Activity [1] is reported as “Toxic”, the Activity [2] is reported as “Dose-Dependent Effect” and the Activity [3] is reported as “Active”. The IC50 [4] was 0.8 µM and the Activity [5] was “Active”.
In the case of CC(C)CCC[C@@H](C)[C@H]1CC[C@H]2[C@@H]3CC=C4C[C@@H](OCCOc5cc(-c6oc7cc(OS(=O)(=O)[O-])cc(OCCCOc8cc(OS(=O)(=O)[O-])cc9oc(-c%10ccc(OS(=O)(=O)[O-])c(OS(=O)(=O)[O-])c%10)c(OS(=O)(=O)[O-])c(=O)c89)c7c(=O)c6OS(=O)(=O)[O-])ccc5OS(=O)(=O)[O-])CC[C@]4(C)[C@H]3CC[C@]12C.[Na+].[Na+].[Na+].[Na+].[Na+].[Na+].[Na+], the Activity [1] is reported as “Toxic”, the Activity [2] is reported as “Dose-Dependent Effect” and the Activity [3] is reported as “Active”. The Activity [6] was “Active”, the Activity [7] was “Active” and the Activity [8] was “Active”. The Activity [9] was “Non-Toxic”, the Activity [10] was “Non-Toxic” and the Activity [11] was “Non-Toxic”. For the same compound, the Activity [12] was “Active”, the Activity [13] was “Active” and the Activity [14] was “Non-Toxic”. For the same compound, the Activity [15] was “Non-Toxic”, the Activity [16] was about 70% and the IC50 [4] was 5.5 µM. The Activity [17] was “Non-Toxic” and the Activity [18] was “Active”.
In the case of CC(C)CCC[C@@H](C)[C@H]1CC[C@H]2[C@@H]3CC=C4C[C@@H](OCCCCCOc5cc(-c6oc7cc(OS(=O)(=O)[O-])cc(OCCCOc8cc(OS(=O)(=O)[O-])cc9oc(-c%10ccc(OS(=O)(=O)[O-])c(OS(=O)(=O)[O-])c%10)c(OS(=O)(=O)[O-])c(=O)c89)c7c(=O)c6OS(=O)(=O)[O-])ccc5OS(=O)(=O)[O-])CC[C@]4(C)[C@H]3CC[C@]12C.[Na+].[Na+].[Na+].[Na+].[Na+].[Na+].[Na+], the Activity [19] is reported as “Toxic”, the Activity [2] is reported as “Dose-Dependent Effect” and the Activity [3] is reported as “Active”. The Activity [20] was “Active”, the Activity [21] was “Active” and the Activity [22] was “Active”. It also gave an IC50 [4] of 11.5 µM.
With O=c1[nH]cc(F)c(=O)[nH]1 [FLUOROURACIL] the Activity [23] was “Active”, the Activity [24] was 26.4% and the Activity [25] was “Active”. For the same compound, the Activity [26] was “Active”.
